Measured values reported in ChEMBL document CHEMBL1149773, “Synthesis, determination of the lipophilicity, anticancer and antimicrobial properties of some fused 1,2,4-triazole derivatives” (Eur J Med Chem, 2008).
Converted amounts (≈) assume the structure as drawn. Values belong to the molecule of their own block, whether it stands above or below them.

What was measured:
[1] = system: Pseudomonas aeruginosa; test: Antimicrobial activity against Pseudomonas aeruginosa ATCC 27853 after 24 hrs by microdilution assay; assay type: functional; conditions: ATCC 27853, 24 h
[2] = system: Staphylococcus aureus; test: Antimicrobial activity against Staphylococcus aureus ATCC 25923 after 24 hrs by microdilution assay; assay type: functional; conditions: ATCC 25923, 24 h
[3] = system: Staphylococcus aureus; test: Antimicrobial activity against Staphylococcus aureus ATCC 25923 at 572.4 uM by disc-diffusion method; assay type: functional; conditions: read-out: IZ
How it was run: (§1)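 Kirby–Bauer disc diffusion on Mueller-Hinton medium. Sterile 5 mm paper discs are impregnated with agent dissolved in DMSO and placed on inoculated agar. DMSO discs serve as solvent control. Plates are incubated 24 h at 35 °C. Inhibition zone diameter is scored as 0–10 mm resistant, 11–16 mm intermediate, or 17–25 mm susceptible. Each assay is run three times.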

[4] = system: Klebsiella aerogenes; test: Antimicrobial activity against Enterobacter aerogenes at 572.4 uM by disc-diffusion method; assay type: functional; conditions: read-out: IZ
How it was run: (§2)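 Kirby–Bauer disc diffusion: 5 mm paper discs soaked in compound solution in DMSO (100 or 200 µg/mL; reference drugs 200 µg/mL) and laid on inoculated Mueller-Hinton agar (bacteria) or Sabouraud agar (C. albicans, Aspergillus). DMSO discs were the control. Plates ran 24 h at 35 °C. Inhibition zone diameter was scored 0–10 mm R, 11–16 mm I, 17–25 mm S; triplicate.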

[5] = system: Pseudomonas aeruginosa; test: Antimicrobial activity against Pseudomonas aeruginosa ATCC 27853 at 572.4 uM by disc-diffusion method; assay type: functional; conditions: read-out: IZ; how it was run: as §2
[6] = system: Candida albicans; test: Antimicrobial activity against Candida albicans ATCC 10231 at 572.4 uM by disc-diffusion method; assay type: functional; conditions: read-out: IZ; how it was run: as §2
[7] = system: Escherichia coli; test: microbe, parasite or virus in culture; conditions: ATCC 25922, read-out: IZ
[8] = system: Proteus vulgaris; test: Antimicrobial activity against Proteus vulgaris at 572.4 uM by disc-diffusion method; assay type: functional; conditions: read-out: IZ; how it was run: as §2
[9] = system: Staphylococcus epidermidis; test: Antimicrobial activity against Staphylococcus epidermidis at 572.4 uM by disc-diffusion method; assay type: functional; conditions: read-out: IZ; how it was run: as §2
[10] = system: Aspergillus sp.; test: Antimicrobial activity against Aspergillus sp. at 572.4 uM by disc-diffusion method; assay type: functional; conditions: read-out: IZ; how it was run: as §2
[11] = system: Klebsiella pneumoniae; test: Antimicrobial activity against Klebsiella pneumoniae at 572.4 uM by disc-diffusion method; assay type: functional; conditions: read-out: IZ; how it was run: as §2
[12] = system: Streptococcus agalactiae; test: Antimicrobial activity against Streptococcus agalactiae at 572.4 uM by disc-diffusion method; assay type: functional; conditions: read-out: IZ; how it was run: as §1
[13] = system: Streptococcus pyogenes; test: Antimicrobial activity against Streptococcus pyogenes at 572.4 uM by disc-diffusion method; assay type: functional; conditions: read-out: IZ; how it was run: as §1
[14] = system: Streptococcus agalactiae; test: Antimicrobial activity against Streptococcus agalactiae at 480.6 uM by disc-diffusion method; assay type: functional; conditions: read-out: IZ; how it was run: as §2
[15] = system: Klebsiella pneumoniae; test: Antimicrobial activity against Klebsiella pneumoniae at 480.6 uM by disc-diffusion method; assay type: functional; conditions: read-out: IZ; how it was run: as §2
[16] = system: Candida albicans; test: Antimicrobial activity against Candida albicans ATCC 10231 after 24 hrs by microdilution assay; assay type: functional; conditions: ATCC 10231, 24 h
[17] = system: Pseudomonas aeruginosa; test: Antimicrobial activity against Pseudomonas aeruginosa ATCC 27853 at 480.6 uM by disc-diffusion method; assay type: functional; conditions: read-out: IZ; how it was run: as §2
[18] = system: Aspergillus sp.; test: Antimicrobial activity against Aspergillus sp. at 480.6 uM by disc-diffusion method; assay type: functional; conditions: read-out: IZ; how it was run: as §2
[19] = system: Escherichia coli; test: Antimicrobial activity against Escherichia coli ATCC 25922 at 480.6 uM by disc-diffusion method; assay type: functional; conditions: read-out: IZ; how it was run: as §2
[20] = system: Candida albicans; test: microbe, parasite or virus in culture; conditions: ATCC 10231, read-out: IZ
[21] = system: Streptococcus pyogenes; test: Antimicrobial activity against Streptococcus pyogenes at 480.6 uM by disc-diffusion method; assay type: functional; conditions: read-out: IZ; how it was run: as §2
[22] = system: Proteus vulgaris; test: Antimicrobial activity against Proteus vulgaris at 480.6 uM by disc-diffusion method; assay type: functional; conditions: read-out: IZ; how it was run: as §2
[23] = system: Staphylococcus aureus; test: Antimicrobial activity against Staphylococcus aureus ATCC 25923 at 480.6 uM by disc-diffusion method; assay type: functional; conditions: read-out: IZ; how it was run: as §2
[24] = system: Klebsiella aerogenes; test: Antimicrobial activity against Enterobacter aerogenes at 480.6 uM by disc-diffusion method; assay type: functional; conditions: read-out: IZ; how it was run: as §2
[25] = system: Staphylococcus epidermidis; test: Antimicrobial activity against Staphylococcus epidermidis at 480.6 uM by disc-diffusion method; assay type: functional; conditions: read-out: IZ; how it was run: as §2

- MIC [1]: > 358 µM
- MIC [2]: 35.8 µM (≈ 12.5 µg/mL)
Structure (SMILES): CC1(C)S[C@@H]2[C@H](NC(=O)[C@H](N)c3ccccc3)C(=O)N2[C@H]1C(=O)O [AMPICILLIN]
- zone of inhibition at 572.4 µM [3]: 17 mm
- zone of inhibition at 572.4 µM [4]: 0 mm
- zone of inhibition at 572.4 µM [5]: 11 mm
- zone of inhibition at 572.4 µM [6]: 0 mm
- zone of inhibition at 572.4 µM [7]: 17 mm
- zone of inhibition at 572.4 µM [8]: 0 mm
- zone of inhibition at 572.4 µM [9]: 11 mm
- zone of inhibition at 572.4 µM [10]: 0 mm
- zone of inhibition at 572.4 µM [11]: 0 mm
- zone of inhibition at 572.4 µM [12]: 17 mm
- zone of inhibition at 572.4 µM [13]: 17 mm

- MIC [16]: 37.5 µM (≈ 15.6 µg/mL)
Structure (SMILES): Clc1ccc(COC(Cn2ccnc2)c2ccc(Cl)cc2Cl)c(Cl)c1 (stereo not given) [MICONAZOLE]
- zone of inhibition at 480.6 µM [14]: 0 mm
- zone of inhibition at 480.6 µM [15]: 0 mm
- zone of inhibition at 480.6 µM [17]: 0 mm
- zone of inhibition at 480.6 µM [18]: 0 mm
- zone of inhibition at 480.6 µM [19]: 0 mm
- zone of inhibition at 480.6 µM [20]: 17 mm
- zone of inhibition at 480.6 µM [21]: 0 mm
- zone of inhibition at 480.6 µM [22]: 0 mm
- zone of inhibition at 480.6 µM [23]: 0 mm
- zone of inhibition at 480.6 µM [24]: 0 mm
- zone of inhibition at 480.6 µM [25]: 0 mm
